15 compounds from ChEMBL document CHEMBL1152244, “Proteochemometrics analysis of substrate interactions with dengue virus NS3 proteases” (Bioorg Med Chem, 2008) can be followed below.

For one test, the system named is dengue virus type 2. Put plainly: Activity of dengue virus 2 recombinant NS3 protease expressed in Escherichia coli C41(DE3) by fluorogenic assay. The method in brief: (§1)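 NS2B(H)-NS3pro from inclusion bodies, Ni-chelate and gel filtration purified under 8 M urea, refolded by dialysis. Internally quenched Abz–RRRR-XXXX–nY–NH2 peptides, 1–100 µM (12 points), enzyme 150–200 nM, 50 mM Tris–HCl pH 9.0, 20% glycerol, 37 °C. Cleavage read as fluorescence, ex 320/em 420 nm. Initial rates fitted to give Km and kcat, averaged over ≥3 independent measurements.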

A further test concerns dengue virus type 3. The test can be described thus: Activity of dengue virus 3 recombinant NS3 protease expressed in Escherichia coli C41(DE3) by fluorogenic assay. The method in brief:
as §1

For a further test, the system named is dengue virus type 4. Put plainly: Activity of dengue virus 4 recombinant NS3 protease expressed in Escherichia coli C41(DE3) by fluorogenic assay. The method in brief:
as §1

The subject of the next test is dengue virus type 1. The test can be described thus: Activity of dengue virus 1 recombinant NS3 protease expressed in Escherichia coli C41(DE3) by fluorogenic assay. The method, boiled down:
as §1

Non-standard residues stand in square brackets, D forms with d. Residues, ends and D or L forms follow the SMILES beside them. Tyr(3-NO2) = N[C@@H](Cc1ccc(O)c([N+](=O)[O-])c1)C(=O)O; 2Abz = Nc1ccccc1C(=O)O

Take `CC(C)[C@H](NC(=O)CNC(=O)[C@H](CO)NC(=O)c1ccccc1N)C(=O)N[C@@H](CS)C(=O)N[C@@H](Cc1ccc(O)c([N+](=O)[O-])c1)C(N)=O` (H-[2Abz]SGVC[Tyr(3-NO2)]-NH2): the Km with dengue virus type 2 was determined as 4.26 µM; with dengue virus type 3 it was 19.7 µM; in the test with dengue virus type 4, 7.06 µM. Moreover, the kcat with dengue virus type 2 is 0.0163 s⁻¹; in the test with dengue virus type 3, 0.0292 s⁻¹; with dengue virus type 4, 0.0757 s⁻¹.

On to `NC(=O)C[C@H](NC(=O)CNC(=O)[C@H](Cc1cnc[nH]1)NC(=O)[C@H](Cc1cnc[nH]1)NC(=O)c1ccccc1N)C(=O)N[C@@H](Cc1ccc(O)c([N+](=O)[O-])c1)C(N)=O` (H-[2Abz]HHGN[Tyr(3-NO2)]-NH2), for which the Km in the test on dengue virus type 1 is 9.1 µM; with dengue virus type 2, 4.34 µM; in the test with dengue virus type 3 it was 10.1 µM; in the test on dengue virus type 4, 7.06 µM. In addition, the kcat in the test with dengue virus type 1 amounted to 0.004 s⁻¹; with dengue virus type 2 it was 0.00133 s⁻¹; in the test on dengue virus type 3 it was 0.00183 s⁻¹; in the test with dengue virus type 4 it was 0.0192 s⁻¹.

With `C[C@@H](O)[C@H](NC(=O)CNC(=O)c1ccccc1N)C(=O)NCC(=O)N[C@@H](CC(N)=O)C(=O)N[C@@H](Cc1ccc(O)c([N+](=O)[O-])c1)C(N)=O` (H-[2Abz]GTGN[Tyr(3-NO2)]-NH2), the Km was determined as 22.1 µM in the test with dengue virus type 1, 3.05 µM in the test on dengue virus type 2, 20.9 µM with dengue virus type 3 and 10.7 µM in the test on dengue virus type 4. In addition, the kcat is 0.0462 s⁻¹ with dengue virus type 1, 0.00483 s⁻¹ in the test with dengue virus type 2, 0.0128 s⁻¹ in the test with dengue virus type 3 and 0.0855 s⁻¹ in the test with dengue virus type 4.

Regarding `NC(=O)[C@H](Cc1ccc(O)c([N+](=O)[O-])c1)NC(=O)[C@H](Cc1cnc[nH]1)NC(=O)[C@@H]1CCCN1C(=O)[C@H](CO)NC(=O)[C@H](Cc1cnc[nH]1)NC(=O)c1ccccc1N` (H-[2Abz]HSPH[Tyr(3-NO2)]-NH2), the Michaelis-Menten constant (Km) with dengue virus type 1 came out at 16.7 µM; with dengue virus type 2, 5.77 µM; in the test on dengue virus type 3, 19.6 µM; in the test with dengue virus type 4 it was 7.25 µM. Also, the catalytic constant (kcat) with dengue virus type 1 worked out at 0.00633 s⁻¹; in the test on dengue virus type 2 it was 0.00117 s⁻¹; in the test with dengue virus type 3, 0.000833 s⁻¹; in the test on dengue virus type 4 it was 0.00417 s⁻¹.

For the compound `C[C@@H](O)[C@H](NC(=O)[C@H](CO)NC(=O)[C@H](CC(=O)O)NC(=O)c1ccccc1N)C(=O)N[C@@H](CS)C(=O)N[C@@H](Cc1ccc(O)c([N+](=O)[O-])c1)C(N)=O` (H-[2Abz]DSTC[Tyr(3-NO2)]-NH2), the Michaelis-Menten constant (Km) in the test on dengue virus type 1 amounted to 15.2 µM; in the test with dengue virus type 2, 12.8 µM; with dengue virus type 3, 11.1 µM; with dengue virus type 4 it was 23.1 µM. The kcat in the test with dengue virus type 1 amounted to 0.00767 s⁻¹; in the test with dengue virus type 2 it was 0.00117 s⁻¹; in the test with dengue virus type 3, 0.00333 s⁻¹; in the test on dengue virus type 4, 0.014 s⁻¹.

On to `NC(=O)C[C@H](NC(=O)c1ccccc1N)C(=O)N1CCC[C@H]1C(=O)N[C@@H](CO)C(=O)N[C@@H](Cc1cnc[nH]1)C(=O)N[C@@H](Cc1ccc(O)c([N+](=O)[O-])c1)C(N)=O` (H-[2Abz]NPSH[Tyr(3-NO2)]-NH2), for which the Km with dengue virus type 1 turned out to be 13.4 µM; in the test on dengue virus type 2 it was 5.18 µM; with dengue virus type 3, 26.9 µM; with dengue virus type 4, 21.5 µM. In addition, the kcat with dengue virus type 1 turned out to be 0.00617 s⁻¹; in the test with dengue virus type 2 it was 0.00133 s⁻¹; in the test with dengue virus type 3, 0.00183 s⁻¹; in the test with dengue virus type 4, 0.0225 s⁻¹.

Regarding `C[C@H](NC(=O)CNC(=O)c1ccccc1N)C(=O)N[C@H](C(=O)N[C@@H](Cc1cnc[nH]1)C(=O)N[C@@H](Cc1ccc(O)c([N+](=O)[O-])c1)C(N)=O)[C@@H](C)O` (H-[2Abz]GATH[Tyr(3-NO2)]-NH2), the Km with dengue virus type 1 was determined as 17.4 µM; in the test on dengue virus type 2 it was 4.66 µM; in the test on dengue virus type 3 it was 18.9 µM; in the test with dengue virus type 4 it was 7.79 µM. In addition, the kcat in the test on dengue virus type 1 worked out at 0.0825 s⁻¹; in the test on dengue virus type 2 it was 0.0157 s⁻¹; with dengue virus type 3, 0.0237 s⁻¹; with dengue virus type 4, 0.0782 s⁻¹.

On to `NC(=O)[C@H](Cc1ccc(O)c([N+](=O)[O-])c1)NC(=O)[C@H](CC(=O)O)NC(=O)[C@H](CO)NC(=O)[C@H](Cc1c[nH]c2ccccc12)NC(=O)[C@H](Cc1cnc[nH]1)NC(=O)c1ccccc1N` (H-[2Abz]HWSD[Tyr(3-NO2)]-NH2), for which the figures for the Km with dengue virus type 1, in the test on dengue virus type 2 and in the test with dengue virus type 4 were 17.2 µM, 14.9 µM and 9.76 µM, respectively. Moreover, the kcat came to 0.0025 s⁻¹ in the test on dengue virus type 1, 0.00117 s⁻¹ with dengue virus type 2 and 0.0108 s⁻¹ in the test with dengue virus type 4.

With `NC(=O)C[C@H](NC(=O)[C@H](Cc1cnc[nH]1)NC(=O)c1ccccc1N)C(=O)N[C@@H](CS)C(=O)N[C@@H](CS)C(=O)N[C@@H](Cc1ccc(O)c([N+](=O)[O-])c1)C(N)=O` (H-[2Abz]HNCC[Tyr(3-NO2)]-NH2), the Km with dengue virus type 2 was found to be 8.81 µM; in the test with dengue virus type 3, 10 µM; with dengue virus type 4, 3.28 µM. In addition, the kcat in the test on dengue virus type 2 was 0.00233 s⁻¹; with dengue virus type 3, 0.00283 s⁻¹; with dengue virus type 4 it was 0.0157 s⁻¹.

On to `NC(=O)[C@H](Cc1ccc(O)c([N+](=O)[O-])c1)NC(=O)[C@H](CS)NC(=O)CNC(=O)[C@H](Cc1c[nH]c2ccccc12)NC(=O)[C@H](CO)NC(=O)c1ccccc1N` (H-[2Abz]SWGC[Tyr(3-NO2)]-NH2), for which, in the test on dengue virus type 2, the Km amounted to 2.87 µM and the kcat worked out at 0.0065 s⁻¹. In the test on dengue virus type 4, the Michaelis-Menten constant (Km) turned out to be 4.79 µM and the kcat was 0.0398 s⁻¹.

Turning to `C[C@H](NC(=O)c1ccccc1N)C(=O)N[C@@H](Cc1cnc[nH]1)C(=O)N[C@@H](CO)C(=O)N[C@@H](CS)C(=O)N[C@@H](Cc1ccc(O)c([N+](=O)[O-])c1)C(N)=O` (H-[2Abz]AHSC[Tyr(3-NO2)]-NH2), in the test with dengue virus type 2, the Km was found to be 5.63 µM and the kcat stood at 0.00433 s⁻¹. In the test with dengue virus type 4, the Km amounted to 4.21 µM and the kcat was found to be 0.0305 s⁻¹.

Turning to `C[C@H](NC(=O)CNC(=O)[C@H](C)NC(=O)[C@H](CO)NC(=O)c1ccccc1N)C(=O)N[C@@H](Cc1ccc(O)c([N+](=O)[O-])c1)C(N)=O` (H-[2Abz]SAGA[Tyr(3-NO2)]-NH2), the Km in the test with dengue virus type 1 came to 23.3 µM; with dengue virus type 2, 3.06 µM; with dengue virus type 4, 10.5 µM. The kcat was determined as 0.227 s⁻¹ with dengue virus type 1, 0.027 s⁻¹ in the test on dengue virus type 2 and 0.222 s⁻¹ with dengue virus type 4.

Take `CC(C)[C@H](NC(=O)[C@H](CC(=O)O)NC(=O)[C@H](CC(N)=O)NC(=O)c1ccccc1N)C(=O)N[C@@H](CC(=O)O)C(=O)N[C@@H](Cc1ccc(O)c([N+](=O)[O-])c1)C(N)=O` (H-[2Abz]NDVD[Tyr(3-NO2)]-NH2): the results for the Michaelis-Menten constant (Km) in the test on dengue virus type 1, in the test with dengue virus type 2 and in the test with dengue virus type 4 were 106 µM, 43.2 µM and 85.9 µM, respectively. Besides, the kcat in the test on dengue virus type 1 came to 0.006 s⁻¹; with dengue virus type 2, 0.00167 s⁻¹; with dengue virus type 4 it was 0.0253 s⁻¹.

In the case of `CC(C)C[C@H](NC(=O)[C@H](Cc1cnc[nH]1)NC(=O)c1ccccc1N)C(=O)N[C@H](C(=O)N[C@@H](Cc1cnc[nH]1)C(=O)N[C@@H](Cc1ccc(O)c([N+](=O)[O-])c1)C(N)=O)C(C)C` (H-[2Abz]HLVH[Tyr(3-NO2)]-NH2), the figures for the Km with dengue virus type 1, with dengue virus type 2 and with dengue virus type 4 were 8.83 µM, 14.1 µM and 16.3 µM, respectively. In addition, the figures for the turnover number (kcat) in the test on dengue virus type 1, in the test on dengue virus type 2 and in the test with dengue virus type 4 were 0.00617 s⁻¹, 0.00233 s⁻¹ and 0.018 s⁻¹, respectively.

In the case of `C[C@H](NC(=O)c1ccccc1N)C(=O)N1CCC[C@H]1C(=O)NCC(=O)N[C@@H](CC(=O)O)C(=O)N[C@@H](Cc1ccc(O)c([N+](=O)[O-])c1)C(N)=O` (H-[2Abz]APGD[Tyr(3-NO2)]-NH2), the Km in the test with dengue virus type 2 was 19.6 µM; with dengue virus type 4, 89 µM. Further, the kcat in the test on dengue virus type 2 came out at 0.000667 s⁻¹; in the test on dengue virus type 4 it was 0.0103 s⁻¹.
